From ChEMBL document CHEMBL2390866, “Novel pyrimidoazepine analogs as serotonin 5-HT(2A) and 5-HT(2C) receptor ligands for the treatment of obesity” (Eur J Med Chem, 2013)

Experiments:
[1] = target: T1, 5-hydroxytryptamine receptor 2C (Homo sapiens) (UniProt P28335); assay: Displacement of [3H]-mesulergine from human recombinant 5HT-2C receptor expressed in CHOK1 cell membranes at 10 uM after 30 mins relative to control; conditions: CHO-K1
T1 sequence (whole entry): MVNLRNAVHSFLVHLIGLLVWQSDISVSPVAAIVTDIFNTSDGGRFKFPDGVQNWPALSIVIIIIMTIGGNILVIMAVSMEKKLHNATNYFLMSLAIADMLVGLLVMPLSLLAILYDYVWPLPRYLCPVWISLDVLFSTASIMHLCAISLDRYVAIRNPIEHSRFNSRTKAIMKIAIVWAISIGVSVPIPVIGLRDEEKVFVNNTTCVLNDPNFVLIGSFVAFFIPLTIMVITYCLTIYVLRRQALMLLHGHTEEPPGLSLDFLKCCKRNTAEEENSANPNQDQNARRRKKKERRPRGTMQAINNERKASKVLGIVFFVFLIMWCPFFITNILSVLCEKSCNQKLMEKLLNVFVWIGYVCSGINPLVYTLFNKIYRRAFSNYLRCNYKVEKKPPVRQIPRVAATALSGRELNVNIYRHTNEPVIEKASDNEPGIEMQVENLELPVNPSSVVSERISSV
How it was run: (§1)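 Frozen CHO-K1 membranes expressing recombinant human 5-HT2C incubated with 1 nM [3H]mesulergine in 50 mM Tris-HCl pH 7.4 containing 0.1% ascorbic acid and pargyline. Mianserin defined nonspecific binding.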

[2] = target: T2, 5-hydroxytryptamine receptor 2A (Homo sapiens, UniProt P28223); assay: Displacement of [3H]-ketanserin from human recombinant 5HT-2A receptor expressed in CHOK1 cell membranes after 60 mins; design: species or system CHO-K1
T2 sequence (P28223 whole entry): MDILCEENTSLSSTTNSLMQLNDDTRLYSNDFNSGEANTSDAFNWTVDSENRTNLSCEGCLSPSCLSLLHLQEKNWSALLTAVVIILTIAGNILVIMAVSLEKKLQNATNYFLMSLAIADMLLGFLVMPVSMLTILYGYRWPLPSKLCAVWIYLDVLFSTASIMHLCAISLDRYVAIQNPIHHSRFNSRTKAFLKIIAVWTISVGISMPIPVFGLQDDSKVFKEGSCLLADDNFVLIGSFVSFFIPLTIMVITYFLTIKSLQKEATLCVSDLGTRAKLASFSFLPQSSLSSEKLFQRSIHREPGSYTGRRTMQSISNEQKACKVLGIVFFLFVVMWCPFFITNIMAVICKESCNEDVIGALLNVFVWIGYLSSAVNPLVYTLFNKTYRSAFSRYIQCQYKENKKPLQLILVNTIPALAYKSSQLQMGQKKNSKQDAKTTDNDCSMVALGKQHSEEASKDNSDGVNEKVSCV
How it was run: (§2)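 Buffer was 50 mM Tris-HCl pH 7.4 with 5 mM CaCl2 and 0.1% ascorbic acid. Test compound added at a range of concentrations.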

[3] = target: T2, 5-hydroxytryptamine receptor 2A; assay: Displacement of [3H]-ketanserin from human recombinant 5HT-2A receptor expressed in CHOK1 cell membranes at 10 uM after 60 mins relative to control; conditions: CHO-K1; how it was run: as §2
[4] = target: T3, 5-hydroxytryptamine receptor 2C (Homo sapiens, UniProt P28335); assay: Displacement of [3H]-mesulergine from human recombinant 5HT-2C receptor expressed in CHOK1 cell membranes after 30 mins; design: species or system CHO-K1; how it was run: as §1
T3 sequence (P28335 whole entry): T1 sequence (whole entry)

[5] = target: T3, 5-hydroxytryptamine receptor 2C; assay: Agonist activity at serotonin-activated human recombinant 5HT-2C receptor expressed in HEK293 cells assessed as increase in intracellular calcium level after 5 mins measured for 1 min by fluorescence assay; format: functional, cell-based
[6] = target: T2, 5-hydroxytryptamine receptor 2A; assay: Antagonist activity at serotonin-activated human recombinant 5HT-2A receptor expressed in HEK293 cells assessed as decrease in intracellular calcium level after 5 mins measured for 1 min by fluorescence assay; format: functional, cell-based; conditions: read-out: EC50 (the source's name)
How it was run: (§3)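 Cells were washed with HBSS/20 mM HEPES, then loaded 50 min with Fluo-4 NW dye in HBSS with 2.5 mM probenecid. Compound was added for 5 min at 37 °C, then serotonin; fluorescence followed 1 min. Run in duplicate or quadruplicate, repeated several times; IC50 by nonlinear regression.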

Mus musculus [7] = assay: Antiobesity activity in C57BL/6 mouse assessed as inhibition of body weight gain at 50 mg/kg, ip measured after 2 to 12 hrs relative to vehicle-treated control; format: functional; conditions: C57BL/6, ip, route intraperitoneal
Mus musculus [8] = assay: Antiobesity activity in C57BL/6 mouse assessed as inhibition of food intake at 50 mg/kg, ip measured after 2 to 12 hrs relative to vehicle-treated control; format: functional; conditions: C57BL/6, ip, route intraperitoneal
How it was run: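 Male mice were acclimated 1 week at 23 ± 3 °C and 50 ± 20% humidity, then fasted 24 h. They were dosed once intraperitoneally with vehicle or compound: 50 mg/kg in C57BL/6, or 12.5, 25 or 50 mg/kg in B6.V-Lep^ob/J. Food intake was measured at 2, 6 and 12 h versus vehicle control.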

[9] = target: T3, 5-hydroxytryptamine receptor 2C; assay: Antagonist activity at serotonin-activated human recombinant 5HT-2C receptor expressed in HEK293 cells assessed as decrease in intracellular calcium level after 5 mins measured for 1 min by fluorescence assay; format: functional, cell-based; conditions: read-out: EC50 (the source's name)
How it was run: as §3, with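 “Intracellular calcium read on HEK293 cells stably expressing human receptor, seeded 10,000 cells/well and grown 24 h at 37 °C, 5% CO2. Cells” for “Cells”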

| SMILES | inhibition [1] | IC50 [2] | inhibition [3] | IC50 [4] | EC50 [5] | IC50 [6] | inhibition in vivo at 50 mg/kg (Mus musculus [7]) | inhibition in vivo at 50 mg/kg (Mus musculus [8]) | IC50 [9] |
| --- | --- | --- | --- | --- | --- | --- | --- | --- | --- |
| CCN(CC)c1nc(Nc2ccc(C)c(C)c2)c2cn[nH]c2n1 | 52% | 2750 nM | 85% | 8490 nM | – | – | – | – | – |
| CC1CCN(c2nc(Nc3ccc(F)cc3)c3cn[nH]c3n2)CC1 | 86% | 3670 nM | 83% | 1500 nM | – | – | – | – | – |
| COc1cccc(Nc2nc(N3CCN(c4ccc(F)cc4)CC3)nc3[nH]ncc23)c1 | 85% | 350 nM | 100% | 1080 nM | – | – | – | – | – |
| CN1CCN(c2nc3c(c(N4CCSCC4)n2)CCNCC3)CC1 | – | > 10000 nM | – | > 10000 nM | > 10 µM | 687 nM | -15% | 2.1% | – |
| Cc1ccc(CNc2nc(Nc3ccc(F)cc3)c3cn[nH]c3n2)cc1 | 66% | 947 nM | 93% | 5830 nM | – | – | – | – | – |
| CN1CCN(c2nc3c(c(OCc4ccco4)n2)CCNCC3)CC1 | – | 2630 nM | – | 1260 nM | – | – | – | – | – |
| Fc1ccc(Nc2nc(N3CCCCC3)nc3[nH]ncc23)cc1 | 89% | 2200 nM | 86% | 1300 nM | – | – | – | – | – |
| CNc1nc(Nc2ccc(F)cc2)c2cn[nH]c2n1 | 51% | > 10000 nM | 49% | 7790 nM | – | – | – | – | – |
| CN1CCN(c2nc(Nc3ccc(Cl)cc3)c3cn[nH]c3n2)CC1 | 100% | 28.8 nM | 100% | 29.4 nM | – | – | – | – | – |
| Fc1ccc(Nc2nc(NCCN3CCOCC3)nc3[nH]ncc23)cc1 | 35% | 9740 nM | 51% | > 10000 nM | – | – | – | – | – |
| CCN(CC)c1nc(Nc2ccc(Cl)cc2)c2cn[nH]c2n1 | 80% | 1890 nM | 86% | 991 nM | – | – | – | – | – |
| Fc1ccc(Nc2nc(NC3CCCCC3)nc3[nH]ncc23)cc1 | 62% | 3670 nM | 73% | 5710 nM | – | – | – | – | – |
| Fc1ccc(Nc2nc(N3CCOCC3)nc3[nH]ncc23)cc1 | 81% | 2620 nM | 83% | 2070 nM | – | – | – | – | – |
| CCNc1nc(Nc2ccccc2)c2cn[nH]c2n1 | 15% | > 10000 nM | 6% | > 10000 nM | – | – | – | – | – |
| CNc1nc(N2CCN(C)CC2)nc2c1CCNCC2 | – | > 10000 nM | – | > 10000 nM | – | 1200 nM | – | – | – |
| COc1cccc(Nc2nc(N3CCN(C)CC3)nc3[nH]ncc23)c1 | 100% | 9.1 nM | 100% | 7.8 nM | – | – | – | – | – |
| CCN(CC)c1nc(N2CCN(C)CC2)nc2c1CCNCC2 | – | > 10000 nM | – | > 10000 nM | – | 2900 nM | 9.01% | 4.17% | – |
| Fc1ccc(Nc2nc(Cc3ccccc3)nc3c2CCNCC3)cc1 | – | 1.95 nM | – | 8.5 nM | – | – | – | – | 2.6 nM |
| CCN(CC)c1nc(Nc2ccccc2C)c2cn[nH]c2n1 | 88% | 4580 nM | 66% | 242 nM | – | – | – | – | – |
| COc1cccc(Nc2nc(N3CCN(C)CC3)nc3c2CCNCC3)c1 | – | > 10000 nM | – | 2850 nM | – | – | – | – | 2300 nM |
| c1ccc(Cc2nc3c(c(N4CCSCC4)n2)CCNCC3)cc1 | – | 1270 nM | – | 333 nM | – | 96.3 nM | 12% | 18.4% | – |
| CN1CCN(c2nc(Nc3ccccc3)c3cn[nH]c3n2)CC1 | 100% | 25.1 nM | 100% | 86.9 nM | – | – | – | – | – |
| C=CCNc1nc(Nc2ccc(F)cc2)c2cn[nH]c2n1 | 41% | 6580 nM | 60% | > 10000 nM | – | – | – | – | – |
| CC1CC(C)CN(c2nc(Nc3ccc(F)cc3)c3cn[nH]c3n2)C1 (stereo not given) | 67% | 5870 nM | 75% | 3820 nM | – | – | – | – | – |
